Assays:
[1] = test system: Rattus norvegicus; assay: Toxicity in Sprague-Dawley rat assessed as decrease in absolute kidney weight at 75 mg/kg administered as oral gavage qd for 28 consecutive days measured on day 29; type: organism-based; details: in vivo
Outline: (§1)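 Sub-acute study in Sprague-Dawley rats dosed orally with a suspension at 10, 30 and 75 mg/kg once daily for 28 consecutive days. Four groups of up to 30 rats each (15M/15F).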

[2] = test system: Rattus norvegicus; assay: AUC (0 to t) in Sprague-Dawley rat assessed as tizoxanide-glucuronide level in plasma at 30 mg/kg, po administered as single dose; type: ADME, organism-based; details: in vivo
Outline: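 Plasma tizoxanide and tizoxanide glucuronide were measured and PK parameters derived. AUCs were dose-corrected to 30 mg/kg for bioavailability.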

[3] = test system: Rattus norvegicus; assay: Toxicity in Sprague-Dawley rat assessed as epithelial hyperplasia in stomach at 75 mg/kg administered as oral gavage qd for 28 consecutive days followed by 2 weeks recovery period by microscopic method; type: organism-based; details: in vivo, 336 h; outline: as §1
[4] = test system: Rattus norvegicus; assay: Toxicity in Sprague-Dawley rat assessed as body weight gain at 75 mg/kg administered as oral gavage qd for 28 consecutive days measured during last 3 weeks of dosing; type: organism-based; details: in vivo, 504 h; outline: as §1
[5] = test system: Rattus norvegicus; assay: Elimination half life in Sprague-Dawley rat assessed as Tizoxanide level at 28 mg/kg, po; type: ADME, organism-based; details: in vivo
[6] = test system: Rattus norvegicus; assay: Toxicity in Sprague-Dawley rat assessed as epithelial hyperplasia in stomach at 30 to 75 mg/kg administered as oral gavage qd for 28 consecutive days measured on day 29 by microscopic method; type: organism-based; details: in vivo
Outline: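 Sub-acute study in Sprague-Dawley rats: 10, 30 or 75 mg/kg given orally once a day for 28 consecutive days as a yellow suspension. There were 4 groups of up to 30 rats each (15M/15F), including a control. Body weight, clinical observations and terminal findings were assessed.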

[7] = test system: Rattus norvegicus; assay: Toxicity in Sprague-Dawley rat assessed as effect on tidal volume at 100 to 1000 mg/kg administered as single dose via oral gavage; type: organism-based; details: in vivo
Outline: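 Respiratory safety study: conscious rats, 3 groups of 6 (3M/3F), given single oral-gavage doses of 100, 300 or 1000 mg/kg, with an untreated control group. Respiratory rate (breaths per minute), tidal volume and minute volume were recorded, and mortality was noted.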

[8] = test system: Rattus norvegicus; assay: Toxicity in Sprague-Dawley rat assessed as decrease in serum total protein level at 75 mg/kg administered as oral gavage qd for 28 consecutive days followed by 2 weeks recovery period measured on day 43; type: organism-based; details: in vivo, 336 h; outline: as §1

How did the Activity [1] turn out when `CC(C)(C)[C@H](N)C(=O)Oc1ccccc1C(=O)Nc1ncc([N+](=O)[O-])s1.Cl` was run?
The Activity was “Toxic”.

What about the AUCt [2] of the same compound?
Its AUCt is 23600 ng·h/mL.

And the Activity [3]?
The Activity was “Non-Toxic”.

What about the Activity [4] of the same compound?
The Activity was “Non-Toxic”.

What about the “beta t1/2” value [5] of the same compound?
The value was 33 min.

What about the Activity [6] of the same compound?
Its Activity is “Toxic”.

What about the Activity [7] of the same compound?
The Activity was “Toxic”.

What about the Activity [8] of the same compound?
The Activity was “Toxic”.
